Assay results: ChEMBL document CHEMBL4715780, “Biological evaluation of tetracationic compounds based on two 1,4-diazabicyclo[2.2.2]octane moieties connected by different linkers” (Bioorg Med Chem, 2016)

Experiments:
Staphylococcus aureus [1] = experiment: Antibacterial activity against methicillin-resistant Staphylococcus aureus CEMTC 707 assessed as bacterial growth inhibition by CLSI protocol based serial microdilution method; assay type: functional
Staphylococcus aureus [2] = experiment: Antibacterial activity against methicillin-resistant Staphylococcus aureus CEMTC 1732 assessed as concentration required to inhibit visible growth by CLSI protocol based serial microdilution method; assay type: functional
Pseudomonas aeruginosa [3] = experiment: Bactericidal activity against Pseudomonas aeruginosa ATCC 9027 assessed as reduction in colony forming unit at 10 ug/ml measured at 2 hrs by time kill assay relative to control; assay type: functional; set-up: scale not given: the % may be the effect or the level left; conditions: dose 10 µg/ml
Method in brief: (§1)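 Overnight Pseudomonas aeruginosa culture adjusted in Mueller–Hinton broth to about 2.5 × 10⁵ CFU/mL. Compound added at 2.5, 5 or 10 µg/mL, then incubated at 37 °C with shaking (580 rpm) for 22 h. Viable colonies counted on plates at 2, 4, 6, 8 and 22 h. Quantification limit 100 CFU/mL; triplicate.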

Pseudomonas aeruginosa [4] = experiment: Bactericidal activity against Pseudomonas aeruginosa ATCC 9027 assessed as colony forming unit at 10 ug/ml measured at 4 hrs by time kill assay (reference value: 1.2 x 10^7 CFU/ml); assay type: functional; conditions: dose 10 µg/ml; method in brief: as §1
Pseudomonas aeruginosa [5] = experiment: Antibacterial activity against Pseudomonas aeruginosa ATCC 9027 assessed as bacterial growth inhibition by CLSI protocol based serial microdilution method; assay type: functional
[6] = Selectivity index, ratio of CC50 for MDCK cells to EC50 for Influenza A virus (A/Puerto Rico/8/34 (H1N1)) infected in MDCK cells; assay type: toxicity, cell-based; conditions: dog, read-out: Ratio CC50/EC50
Method in brief: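 Ratio of CC₅₀ to EC₅₀, both in MDCK cells, with cytotoxicity run in parallel with the antiviral assay. EC₅₀ is the concentration halving virus production (0.3 log₁₀ EID₅₀ titre drop). It was obtained after 1 h compound pre-incubation, infection, 48 h at 37 °C, and hemagglutination read-out with 1% chicken erythrocytes.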

Pseudomonas aeruginosa [7] = experiment: Bactericidal activity against Pseudomonas aeruginosa ATCC 9027 assessed as reduction in colony forming unit at 10 ug/ml measured at 8 hrs by time kill assay relative to control; assay type: functional; set-up: scale not given: the % may be the effect or the level left; conditions: dose 10 µg/ml; method in brief: as §1
Pseudomonas aeruginosa [8] = experiment: Bactericidal activity against Pseudomonas aeruginosa ATCC 9027 assessed as colony forming unit at 10 ug/ml measured at 2 hrs by time kill assay (reference value: 3.6 x 10^5 CFU/ml); assay type: functional; conditions: dose 10 µg/ml; method in brief: as §1
Pseudomonas aeruginosa [9] = experiment: Bactericidal activity against Pseudomonas aeruginosa ATCC 9027 assessed as reduction in colony forming unit at 2.5 ug/ml measured at 8 hrs by time kill assay relative to control; assay type: functional; set-up: scale not given: the % may be the effect or the level left; conditions: dose 2.5 µg/ml; method in brief: as §1
Pseudomonas aeruginosa [10] = experiment: Bactericidal activity against Pseudomonas aeruginosa ATCC 9027 assessed as reduction in colony forming unit at 10 ug/ml measured at 6 hrs by time kill assay relative to control; assay type: functional; set-up: scale not given: the % may be the effect or the level left; conditions: dose 10 µg/ml; method in brief: as §1
Pseudomonas aeruginosa [11] = experiment: Bactericidal activity against Pseudomonas aeruginosa ATCC 9027 assessed as colony forming unit at 5 ug/ml measured at 4 hrs by time kill assay (reference value: 1.2 x 10^7 CFU/ml); assay type: functional; conditions: dose 5 µg/ml; method in brief: as §1
Proteus vulgaris = experiment: Antibacterial activity against Proteus vulgaris ATCC 6380 assessed as concentration required to inhibit visible growth by CLSI protocol based serial microdilution method; assay type: functional
[12] = Cytotoxicity against human MCF7 cells assessed as reduction in cell viability measured after 24 hrs by MTT assay; assay type: cell-based
Method in brief: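 HEK293T or MCF-7 cells in IMDM with 10% FBS, seeded at 20,000 per well and grown overnight. Compounds at […] in fresh medium for 24 h at 37 °C, 5% CO₂. MTT then added for 4 h, precipitate dissolved overnight in SDS-HCl, absorbance read at 570 nm. Viability expressed relative to untreated cells, giving CC₅₀. Duplicate wells, at least two independent repeats.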

Staphylococcus aureus [13] = experiment: Bactericidal activity against […] Staphylococcus aureus ATCC 25923 assessed as colony forming unit at 1.25 ug/ml measured at 6 hrs by time kill assay (reference value: 1.2 x 10^6 CFU/ml); assay type: functional; conditions: dose 1.25 µg/ml
Method in brief: (§2)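 S. aureus overnight culture was adjusted in MHB to ~8 × 10⁵ CFU/mL. Compound was added and the mixture incubated at 37 °C with shaking (580 rpm) for 22 h. Aliquots were plated for colony counts at 2, 4, 6, 8 and 22 h, with a quantification limit of 100 CFU/mL. Runs were done in triplicate.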

Escherichia coli = experiment: Antibacterial activity against Escherichia coli ATCC 25922 assessed as concentration required to inhibit visible growth by CLSI protocol based serial microdilution method; assay type: functional
Staphylococcus aureus [14] = experiment: Bactericidal activity against […] Staphylococcus aureus ATCC 25923 assessed as colony forming unit at 5 ug/ml measured at 8 hrs by time kill assay (reference value: 2.7 x 10^8 CFU/ml); assay type: functional; conditions: dose 5 µg/ml; method in brief: as §2
Pseudomonas aeruginosa [15] = experiment: Bactericidal activity against Pseudomonas aeruginosa ATCC 9027 assessed as reduction in colony forming unit at 5 ug/ml measured at 6 hrs by time kill assay relative to control; assay type: functional; set-up: scale not given: the % may be the effect or the level left; conditions: dose 5 µg/ml; method in brief: as §1
[16] = Selectivity index, ratio of CC50 for HEK293T cells assessed as reduction in cell viability measured after 24 hrs by MTT assay to MIC for Enterococcus faecalis ATCC 51299 assessed as bacterial growth inhibition by CLSI protocol based serial microdilution method; assay type: toxicity; conditions: human, read-out: Selectivity Index
Staphylococcus aureus [17] = experiment: Bactericidal activity against […] Staphylococcus aureus ATCC 25923 assessed as colony forming unit at 1.25 ug/ml measured at 8 hrs by time kill assay (reference value: 2.7 x 10^8 CFU/ml); assay type: functional; conditions: dose 1.25 µg/ml; method in brief: as §2
Pseudomonas aeruginosa [18] = experiment: Bactericidal activity against Pseudomonas aeruginosa ATCC 9027 assessed as colony forming unit at 5 ug/ml measured at 22 hrs by time kill assay (reference value: 1.7 x 10^9 CFU/ml); assay type: functional; conditions: dose 5 µg/ml; method in brief: as §1
[19] = Selectivity index, ratio of CC50 for HEK293T cells assessed as reduction in cell viability measured after 24 hrs by MTT assay to MIC for Staphylococcus aureus ATCC 25923 assessed as bacterial growth inhibition by CLSI protocol based serial microdilution method; assay type: toxicity; conditions: human, read-out: Selectivity Index
Pseudomonas aeruginosa [20] = experiment: Bactericidal activity against Pseudomonas aeruginosa ATCC 9027 assessed as reduction in colony forming unit at 5 ug/ml measured at 4 hrs by time kill assay relative to control; assay type: functional; set-up: scale not given: the % may be the effect or the level left; conditions: dose 5 µg/ml; method in brief: as §1
Staphylococcus aureus [21] = experiment: Bactericidal activity against […] Staphylococcus aureus ATCC 25923 assessed as colony forming unit at 2.5 ug/ml measured at 4 hrs by time kill assay (reference value: 7.8 x 10^6 CFU/ml); assay type: functional; conditions: dose 2.5 µg/ml; method in brief: as §2
Staphylococcus aureus [22] = experiment: Bactericidal activity against […] Staphylococcus aureus ATCC 25923 assessed as colony forming unit at 5 ug/ml measured at 4 hrs by time kill assay (reference value: 7.8 x 10^6 CFU/ml); assay type: functional; conditions: dose 5 µg/ml; method in brief: as §2
Pseudomonas aeruginosa [23] = experiment: Bactericidal activity against Pseudomonas aeruginosa ATCC 9027 assessed as reduction in colony forming unit at 5 ug/ml measured at 2 hrs by time kill assay relative to control; assay type: functional; set-up: scale not given: the % may be the effect or the level left; conditions: dose 5 µg/ml; method in brief: as §1
Staphylococcus aureus [24] = experiment: Antibacterial activity against methicillin-resistant Staphylococcus aureus CEMTC 1850 assessed as concentration required to inhibit visible growth by CLSI protocol based serial microdilution method; assay type: functional
Staphylococcus aureus [25] = experiment: Antibacterial activity against methicillin-resistant Staphylococcus aureus CEMTC 1733 assessed as concentration required to inhibit visible growth by CLSI protocol based serial microdilution method; assay type: functional

## CCCCCCCCCCCC[N+]12CC[N+](CCC[N+]34CC[N+](CCCCCCCCCCCC)(CC3)CC4)(CC1)CC2
Staphylococcus aureus [1]
  MIC: 0.5 µg/mL
Staphylococcus aureus [2]
  MBC: 1 µg/mL
Pseudomonas aeruginosa [3]
  Activity: >=99.9%
Pseudomonas aeruginosa [4]
  Activity: <100 CFU/ml
Pseudomonas aeruginosa [5]
  MIC: 1.6 µg/mL
[6]
  selectivity ratio: 7
Pseudomonas aeruginosa [7]
  Activity: >=99.9%
Pseudomonas aeruginosa [8]
  Activity: <100 CFU/ml
Pseudomonas aeruginosa [9]
  Activity: >=99.9%
Pseudomonas aeruginosa [10]
  Activity: >=99.9%
Pseudomonas aeruginosa [11]
  Activity: <100 CFU/ml
Proteus vulgaris
  MBC: > 100 µg/mL
[12]
  CC50 at 24 h: 5 µg/mL
Staphylococcus aureus [13]
  Activity: <100 CFU/ml
Escherichia coli
  MBC: 3.1 µg/mL
Staphylococcus aureus [14]
  Activity: <100 CFU/ml
Pseudomonas aeruginosa [15]
  Activity: >=99.9%
[16]
  selectivity ratio at 24 h: 4
Staphylococcus aureus [17]
  Activity: <100 CFU/ml
Pseudomonas aeruginosa [18]
  Activity: <100 CFU/ml
[19]
  selectivity ratio at 24 h: 22
Pseudomonas aeruginosa [20]
  Activity: >=99.9%
Staphylococcus aureus [21]
  Activity: <100 CFU/ml
Staphylococcus aureus [22]
  Activity: <100 CFU/ml
Pseudomonas aeruginosa [23]
  Activity: >=99.9%
Staphylococcus aureus [24]
  MBC: 1 µg/mL
Staphylococcus aureus [25]
  MBC: 1 µg/mL

## CCCCCCCCCCCC[N+]12CC[N+](Cc3ccccc3C[N+]34CC[N+](CCCCCCCCCCCC)(CC3)CC4)(CC1)CC2
Staphylococcus aureus [1]
  MIC: 0.5 µg/mL
Staphylococcus aureus [2]
  MBC: 1 µg/mL
Pseudomonas aeruginosa [3]
  Activity: ≥ 99.9%
Pseudomonas aeruginosa [4]
  Activity: <100 CFU/ml
Pseudomonas aeruginosa [5]
  MIC: 1.6 µg/mL
[6]
  selectivity ratio: 2
Pseudomonas aeruginosa [7]
  Activity: >=99.9%
Pseudomonas aeruginosa [8]
  Activity: <100 CFU/ml
Pseudomonas aeruginosa [9]
  Activity: >=99.9%
Pseudomonas aeruginosa [10]
  Activity: >=99.9%
Pseudomonas aeruginosa [11]
  Activity: <100 CFU/ml
Proteus vulgaris
  MBC: > 100 µg/mL
[12]
  CC50 at 24 h: 4 µg/mL
Staphylococcus aureus [13]
  Activity: <100 CFU/ml
Escherichia coli
  MBC: 3.1 µg/mL
Staphylococcus aureus [14]
  Activity: <100 CFU/ml
Pseudomonas aeruginosa [15]
  Activity: >=99.9%
[16]
  selectivity ratio at 24 h: 5
Staphylococcus aureus [17]
  Activity: <100 CFU/ml
Pseudomonas aeruginosa [18]
  Activity: <100 CFU/ml
[19]
  selectivity ratio at 24 h: 7
Pseudomonas aeruginosa [20]
  Activity: >=99.9%
Staphylococcus aureus [21]
  Activity: <100 CFU/ml
Staphylococcus aureus [22]
  Activity: <100 CFU/ml
Pseudomonas aeruginosa [23]
  Activity: >=99.9%
Staphylococcus aureus [24]
  MBC: 1 µg/mL
Staphylococcus aureus [25]
  MBC: 1 µg/mL
